In test [1] the target is T1, Renin (Homo sapiens, UniProt P00797).
T1 sequence (P00797 whole entry): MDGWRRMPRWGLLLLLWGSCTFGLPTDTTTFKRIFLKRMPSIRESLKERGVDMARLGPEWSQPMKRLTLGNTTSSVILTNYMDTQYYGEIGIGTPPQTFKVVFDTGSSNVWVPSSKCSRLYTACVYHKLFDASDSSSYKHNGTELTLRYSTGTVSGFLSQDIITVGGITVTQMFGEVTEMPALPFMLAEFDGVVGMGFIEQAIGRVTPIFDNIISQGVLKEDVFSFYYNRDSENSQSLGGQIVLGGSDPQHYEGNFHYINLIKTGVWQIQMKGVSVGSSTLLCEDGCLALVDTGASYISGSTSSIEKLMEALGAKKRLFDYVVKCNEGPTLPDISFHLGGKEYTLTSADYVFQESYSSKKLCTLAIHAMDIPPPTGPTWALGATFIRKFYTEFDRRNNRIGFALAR
Nature of the test: In vitro inhibitory activity against human plasma renin. It counts as cell-free.

The target in test [2] is T1, Renin. Nature of the test: Inhibition of dog plasma renin activity. Format: cell-free, Canis lupus familiaris. The settings on record: target entry is the homologue from another species.
Test [3] addresses T2, Renin (Rattus norvegicus, UniProt P08424).
T2 sequence (P08424 whole entry): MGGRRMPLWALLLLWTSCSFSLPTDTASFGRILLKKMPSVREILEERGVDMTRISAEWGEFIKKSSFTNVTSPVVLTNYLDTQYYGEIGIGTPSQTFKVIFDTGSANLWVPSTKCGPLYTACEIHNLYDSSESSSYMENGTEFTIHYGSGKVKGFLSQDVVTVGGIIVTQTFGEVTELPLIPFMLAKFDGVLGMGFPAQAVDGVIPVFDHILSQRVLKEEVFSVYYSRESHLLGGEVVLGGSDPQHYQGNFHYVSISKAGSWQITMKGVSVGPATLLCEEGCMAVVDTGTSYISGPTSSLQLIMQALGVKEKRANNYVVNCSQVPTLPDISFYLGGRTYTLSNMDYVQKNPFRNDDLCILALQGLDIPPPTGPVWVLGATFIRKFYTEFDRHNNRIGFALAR
Nature of the test: Inhibition of rat plasma renin activity.

Test [4] deals with T1, Renin. Nature of the test: Inhibition of monkey plasma renin activity. Format: cell-free, Cercopithecidae. The settings on record: target entry is the homologue from another species.
The target of test [5] is T1, Renin. Nature of the test: Inhibition of man plasma renin activity. It counts as cell-free.
The target in test [6] is T1, Renin. Nature of the test: In vitro inhibitory activity against dog plasma renin. The settings on record: target entry is the homologue from another species. Format: cell-free, Canis lupus familiaris.
For test [7], the target named is T2, Renin. Nature of the test: In vitro inhibitory activity against rat plasma renin. Format: cell-free.
Test [8] addresses T1, Renin. Nature of the test: In vitro inhibitory activity against monkey plasma renin. Format: cell-free, Cercopithecidae. The settings on record: target entry is the homologue from another species.
Test [9] concerns the target T1, Renin. Nature of the test: In vitro inhibitory activity against man (human) plasma renin. It counts as cell-free.
For test [10], the target named is T1, Renin. Nature of the test: In vitro inhibitory activity against monkey (Callithrix jacchus) plasma renin. It counts as cell-free. The settings on record: target entry is the homologue from another species. Summed up: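 Pooled plasma from animals whose plasma renin activity was stimulated with furosemide, incubated at 37 °C in pH 7.4 phosphate buffer with phenylmethanesulfonyl fluoride as angiotensinase inhibitor and increasing inhibitor concentrations. Angiotensin I generated was measured by RIA (Haber method). IC50 came from nonlinear logit vs log-concentration regression over five to seven concentrations.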

Structures are written as SMILES. Non-standard residues stand in square brackets, D forms with d. Residues, ends and D or L forms follow the SMILES beside them. *: point of attachment. Ala(1-Adamantyl) = N[C@@H](CC12CC3CC(CC(C3)C1)C2)C(=O)O; Sta = CC(C)C[C@H](N)[C@@H](O)CC(=O)O; Adoc = O=C(OC12CC3CC(CC(C3)C1)C2)*; NMeF = CN[C@@H](Cc1ccccc1)C(=O)O; X1 = CC(C)(C)OC(=O)NCCS(=O)(=O)*; αMeF = C[C@](N)(Cc1ccccc1)C(=O)O; Phg = N[C@H](C(=O)O)c1ccccc1; Isovaleryl = CC(C)CC(=O)*; Nle = CCCC[C@H](N)C(=O)O; Nva = CCC[C@H](N)C(=O)O; Cbz = O=C(OCc1ccccc1)*; Boc = CC(C)(C)OC(=O)*; Moc = COC(=O)* A value given as a limit tells only on which side of the number the result lay.

Broadly, the IC50 is the concentration that inhibits the measured activity by half.

As to `CCCC[C@H](NC(=O)[C@@H](N)Cc1ccccc1)C(=O)N[C@@H](CC(C)C)[C@@H](O)CC(=O)N[C@@H](C)C(=O)N[C@@H](CC(C)C)[C@@H](O)CC(=O)OC` (H-F[Nle][Sta]A[Sta]-OMe), the IC50 in [1] is 7700 nM.
Still for that read-out and setting: for `COC(=O)C[C@H](O)[C@H](CC(C)C)NC(=O)[C@H](C)NC(=O)C[C@H](O)[C@H](CC(C)C)NC(=O)[C@H](Cc1ccccc1)NC(=O)[C@@H](NC(=O)OC(C)(C)C)c1ccccc1` (Boc-[Phg]F[Sta]A[Sta]-OMe) the value was > 10000 nM.
Consider `COC(=O)C[C@H](O)[C@H](CC(C)C)NC(=O)[C@H](C)NC(=O)C[C@H](O)[C@H](CC(C)C)NC(=O)[C@H](CCCCN)NC(=O)[C@H](Cc1ccccc1)NC(=O)CC(C)C` (Isovaleryl-FK[Sta]A[Sta]-OMe), for which the IC50 in [1] is > 10000 nM.
On to `COC(=O)C[C@H](O)[C@H](CC(C)C)NC(=O)[C@H](C)NC(=O)C[C@H](O)[C@H](CC(C)C)NC(=O)[C@@H](NC(=O)[C@H](Cc1c[nH]c2ccccc12)NC(=O)OCc1ccccc1)C(C)C` (Cbz-WV[Sta]A[Sta]-OMe), for which the IC50 in [2] was 42 nM; in [3], 22 nM; in [4], 25 nM; in [5] it was 150 nM.
In [1], `CCC[C@H](NC(=O)[C@H](Cc1ccccc1)NC(=O)OC(C)(C)C)C(=O)N[C@@H](CC(C)C)[C@@H](O)CC(=O)N[C@@H](C)C(=O)N[C@@H](CC(C)C)[C@@H](O)CC(=O)OC` (Boc-F[Nva][Sta]A[Sta]-OMe) registered an IC50 of 51 nM.
In test [3], `COC(=O)C[C@H](O)[C@H](CC(C)C)NC(=O)[C@H](C)NC(=O)C[C@H](O)[C@H](CC(C)C)NC(=O)[C@H](Cc1c[nH]c2ccccc12)NC(=O)[C@H](Cc1c[nH]c2ccccc12)NC(=O)OC(C)(C)C` (Boc-WW[Sta]A[Sta]-OMe) had an IC50 of 1000 nM.
As to `COC(=O)C[C@H](O)[C@H](CC(C)C)NC(=O)[C@H](C)NC(=O)C[C@H](O)[C@H](CC(C)C)NC(=O)[C@H](Cc1c[nH]c2ccccc12)NC(=O)[C@H](Cc1ccccc1)NC(=O)OCc1ccccc1` (Cbz-FW[Sta]A[Sta]-OMe), the half-inhibitory concentration (IC50) in test [1] stood at 1400 nM.
In test [1], `CCC[C@H](NC(=O)[C@H](Cc1ccccc1)NC(=O)OC)C(=O)N[C@@H](CC(C)C)[C@@H](O)CC(=O)N[C@@H](C)C(=O)N[C@@H](CC(C)C)[C@@H](O)CC(=O)OC` (Moc-F[Nva][Sta]A[Sta]-OMe) displayed an IC50 of 260 nM.
On to `COC(=O)C[C@H](O)[C@H](CC(C)C)NC(=O)[C@H](C)NC(=O)C[C@H](O)[C@H](CC(C)C)NC(=O)[C@H](Cc1ccccc1)NC(=O)[C@H](Cc1ccccc1)NC(=O)OC(C)(C)C`, for which the IC50 in [6] was found to be 76 nM; in test [1], 190 nM; in test [7], 190 nM; in test [8], 130 nM.
For the compound `COC(=O)CC(O)[C@H](CC(C)C)NC(=O)[C@H](C)NC(=O)CC(O)[C@H](CC(C)C)NC(=O)CNC(=O)[C@H](Cc1ccccc1)NC(=O)CC(C)C` (stereo not given in full), the midpoint of inhibition in [1], the IC50, lay at 4700 nM.
In the case of `COC(=O)C[C@H](O)[C@H](CC(C)C)NC(=O)[C@H](C)NC(=O)C[C@H](O)[C@H](CC(C)C)NC(=O)[C@H](Cc1ccccc1)NC(=O)[C@](C)(Cc1ccccc1)NC(=O)OC(C)(C)C` (Boc-[αMeF]F[Sta]A[Sta]-OMe), the IC50 in test [1] is > 10000 nM.
The compound `COC(=O)C[C@H](O)[C@H](CC(C)C)NC(=O)[C@H](C)NC(=O)C[C@H](O)[C@H](CC(C)C)NC(=O)[C@H](Cc1ccccc1)NC(=O)[C@H](Cc1ccccc1)NC(C)=O` (Ac-FF[Sta]A[Sta]-OMe) showed an IC50 in [1] of 1400 nM.
As for `COC(=O)C[C@H](O)[C@H](CC(C)C)NC(=O)[C@H](C)NC(=O)C[C@H](O)[C@H](CC(C)C)NC(=O)[C@H](Cc1c[nH]cn1)NC(=O)[C@H](Cc1c[nH]c2ccccc12)NC(=O)OC(C)(C)C` (Boc-WH[Sta]A[Sta]-OMe), the IC50 in test [1] was determined as 140 nM; in test [3], 1300 nM; in test [4], 110 nM; in test [5] it was 140 nM.
With `COC(=O)CC(O)[C@H](CC(C)C)NC(=O)[C@H](C)NC(=O)CC(O)[C@H](CC(C)C)NC(=O)[C@@H](Cc1ccccc1)NC(=O)[C@H](Cc1ccccc1)NC(=O)OCc1ccccc1` (stereo not given in full), the IC50 in test [1] is > 10000 nM.
Compound `COC(=O)CC(O)[C@H](CC(C)C)NC(=O)[C@H](C)NC(=O)CC(O)[C@H](CC(C)C)NC(=O)CCCNC(=O)[C@H](Cc1ccccc1)NC(=O)CC(C)C` (stereo not given in full) had an IC50 in test [1] of 200 nM.
Take `COC(=O)C[C@H](O)[C@H](CC(C)C)NC(=O)[C@H](C)NC(=O)C[C@H](O)[C@H](CC(C)C)NC(=O)[C@H](Cc1c[nH]cn1)NC(=O)[C@H](CC12CC3CC(CC(C3)C1)C2)NC(=O)OC(C)(C)C` (Boc-[Ala(1-Adamantyl)]H[Sta]A[Sta]-OMe): the IC50 was 650 nM in test [6], 250 nM in test [1], 2200 nM in test [7] and 250 nM in test [9].
For `COC(=O)CC(O)[C@H](CC(C)C)NC(=O)[C@H](C)NC(=O)CC(O)[C@H](CC(C)C)NC(=O)[C@H](Cc1ccccc1)NC(=O)[C@@H](Cc1ccccc1)NC(=O)OC(C)(C)C` (stereo not given in full), the IC50 in test [1] is > 10000 nM.
For the compound `COC(=O)C[C@H](O)[C@H](CC(C)C)NC(=O)[C@H](C)NC(=O)C[C@H](O)[C@H](CC(C)C)NC(=O)[C@H](CC(C)C)NC(=O)[C@H](Cc1ccccc1)NC(=O)CC(C)C` (Isovaleryl-FL[Sta]A[Sta]-OMe), the IC50 in test [1] was determined as 75 nM.
On to `COC(=O)CC(O)[C@H](CC(C)C)NC(=O)[C@H](C)NC(=O)CC(O)[C@H](CC(C)C)NC(=O)[C@@H](NS(=O)(=O)CCNC(=O)OCc1ccccc1)C(C)C` (stereo not given in full), for which the IC50 in [1] is > 10000 nM.
With `COC(=O)C[C@H](O)[C@H](CC(C)C)NC(=O)[C@H](C)NC(=O)C[C@H](O)[C@H](CC(C)C)NC(=O)[C@H](Cc1ccccc1)NC(=O)[C@H](Cc1ccccc1)NS(=O)(=O)CCNC(=O)OC(C)(C)C` (X1-FF[Sta]A[Sta]-OMe), half-maximal inhibition in test [1] (IC50) was put at 180 nM.
In turn, `COC(=O)C[C@H](O)[C@H](CC(C)C)NC(=O)[C@H](C)NC(=O)C[C@H](O)[C@H](CC(C)C)NC(=O)[C@H](Cc1ccccc1)NC(=O)[C@H](Cc1ccccc1)NC(=O)OC12CC3CC(CC(C3)C1)C2` (Adoc-FF[Sta]A[Sta]-OMe) registered an IC50 in [1] of 3000 nM.
For the compound `CCCC[C@H](NC(=O)[C@H](Cc1ccccc1)NC(=O)OC(C)(C)C)C(=O)N[C@@H](CC(C)C)[C@@H](O)CC(=O)N[C@@H](C)C(=O)N[C@@H](CC(C)C)[C@@H](O)CC(=O)O` (Boc-F[Nle][Sta]A[Sta]-OH), the IC50 in [1] is 30 nM.
The same measure, in the same setting: for `COC(=O)C[C@H](O)[C@H](CC(C)C)NC(=O)[C@H](C)NC(=O)C[C@H](O)[C@H](CC(C)C)NC(=O)[C@H](Cc1ccccc1)NC(=O)[C@H](Cc1ccccc1)NC(=O)CC(C)C` (Isovaleryl-FF[Sta]A[Sta]-OMe) the value was 320 nM.
As for `CCC[C@H](N[C@@H](CC(C)C)[C@@H](O)CC(=O)N[C@@H](C)C(=O)N[C@@H](CC(C)C)[C@@H](O)CC(=O)OC)C(=O)N[C@@H](Cc1ccccc1)C(=O)NC(=O)CC(C)C`, the IC50 in test [6] stood at 58 nM; in test [1], 42 nM; in test [7], 880 nM; in [9], 42 nM; in test [10], 30 nM.
In test [1], `COC(=O)C[C@H](O)[C@H](CC(C)C)NC(=O)[C@H](C)NC(=O)C[C@H](O)[C@H](CC(C)C)NC(=O)[C@@H]1CCCN1C(=O)[C@H](Cc1ccccc1)NC(=O)OCc1ccccc1` (Cbz-FP[Sta]A[Sta]-OMe) gave an IC50 of 10000 nM.
Consider `COC(=O)C[C@H](O)[C@H](CC(C)C)NC(=O)[C@H](C)NC(=O)C[C@H](O)[C@H](CC(C)C)NC(=O)[C@H](Cc1ccccc1)NC(=O)[C@H](Cc1ccccc1)N(C)C(=O)OC(C)(C)C` (Boc-[NMeF]F[Sta]A[Sta]-OMe), for which the IC50 in test [1] was > 10000 nM; in [7], 17000 nM; in test [9] it was 15000 nM; in [8], 15000 nM.
